Assay results taken from ChEMBL document CHEMBL4689842, “EUbOPEN Chemogenomics Library wave 1” (2021).
Several values for one entry are separate records, joined by “and”; a condition that tells them apart may be missing. Identical values can stand only once.

Test system: HEK-293T
Experiment: Multiplex assay against HEK293T;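 for Population Tubulin-Different-Phenotype (%): share of the cells with healthy nuclei that show this phenotype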
Assay type: toxicity, cell-based
Conditions: human
In short: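 At seeding, live cells were stained with Hoechst33342, BioTracker Green Microtubule Cytoskeleton Dye, MitoTracker Red and Annexin V Alexa Fluor 680. After compound addition they were imaged on a CQ1 microscope at 37°C and 5% CO2, and CellPathfinder machine-learning gating sorted them into Hoechst high-intensity objects or normal cells, with normal cells further split into healthy, pyknosed or fragmented nuclei and pyknosed cells into mitotic or apoptotic. Tubulin, mitochondrial-mass and membrane-permeability phenotypes are given as per cents of cells with healthy nuclei.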

[1] = 12 h, 1 µM, compound concentration 1 uM, replicate 1
[2] = 12 h, 1 µM, compound concentration 1 uM, replicate 2
[3] = 12 h, 10 µM, compound concentration 10 uM, replicate 1
[4] = 12 h, 10 µM, compound concentration 10 uM, replicate 2
[5] = 24 h, 1 µM, compound concentration 1 uM, replicate 1
[6] = 24 h, 1 µM, compound concentration 1 uM, replicate 2
[7] = 24 h, 10 µM, compound concentration 10 uM, replicate 1
[8] = 24 h, 10 µM, compound concentration 10 uM, replicate 2
[9] = 48 h, 10 µM, compound concentration 10 uM, replicate 1
[10] = 48 h, 10 µM, compound concentration 10 uM, replicate 2

Cc1ccc2nc(NCCN)c3ncc(C)n3c2c1.O=C(O)C(F)(F)F.O=C(O)C(F)(F)F
Population Apoptotic (%) [1]: 29% | Population Fragmented Nuclei (%) [1]: 14% | Population Healthy Nuclei (%) [1]: 67% | Population Hoechst High Intensity Objects (%) [1]: 13% | Population Membrane Permeable-Phenotype (%) [1]: 6% | Population Mitochondria Different-Phenotype (%) [1]: 2% | Population Mitotic Cells (%) [1]: 70% | Population Normal (%) [1]: 86% | Population Pyknosed Nuclei (%) [1]: 18% | Population Tubulin-Different-Phenotype (%) [1]: 3% | Total Cell Count [1]: 581 | Population Apoptotic (%) [2]: 14% | Population Fragmented Nuclei (%) [2]: 10% | Population Healthy Nuclei (%) [2]: 85% | Population Hoechst High Intensity Objects (%) [2]: 2% | Population Membrane Permeable-Phenotype (%) [2]: 1% | Population Mitochondria Different-Phenotype (%) [2]: 9% | Population Mitotic Cells (%) [2]: 85% | Population Normal (%) [2]: 97% | Population Pyknosed Nuclei (%) [2]: 3% | Population Tubulin-Different-Phenotype (%) [2]: 5% | Total Cell Count [2]: 1754 | Population Apoptotic (%) [3]: 25% | Population Fragmented Nuclei (%) [3]: 13% | Population Healthy Nuclei (%) [3]: 58% | Population Hoechst High Intensity Objects (%) [3]: 14% | Population Membrane Permeable-Phenotype (%) [3]: 5% | Population Mitochondria Different-Phenotype (%) [3]: 14% | Population Mitotic Cells (%) [3]: 75% | Population Normal (%) [3]: 85% | Population Pyknosed Nuclei (%) [3]: 27% | Population Tubulin-Different-Phenotype (%) [3]: 14% | Total Cell Count [3]: 591 | Population Apoptotic (%) [4]: 26% | Population Fragmented Nuclei (%) [4]: 5% | Population Healthy Nuclei (%) [4]: 83% | Population Hoechst High Intensity Objects (%) [4]: 5% | Population Membrane Permeable-Phenotype (%) [4]: 1% | Population Mitochondria Different-Phenotype (%) [4]: 27% | Population Mitotic Cells (%) [4]: 73% | Population Normal (%) [4]: 94% | Population Pyknosed Nuclei (%) [4]: 10% | Population Tubulin-Different-Phenotype (%) [4]: 19% | Total Cell Count [4]: 1004 | Population Apoptotic (%) [5]: 35% | Population Fragmented Nuclei (%) [5]: 14% | Population Healthy Nuclei (%) [5]: 76% | Population Hoechst High Intensity Objects (%) [5]: 6% | Population Membrane Permeable-Phenotype (%) [5]: 5% | Population Mitochondria Different-Phenotype (%) [5]: 3% | Population Mitotic Cells (%) [5]: 64% | Population Normal (%) [5]: 93% | Population Pyknosed Nuclei (%) [5]: 8% | Population Tubulin-Different-Phenotype (%) [5]: 6% | Total Cell Count [5]: 670 | Population Apoptotic (%) [6]: 5% | Population Fragmented Nuclei (%) [6]: 30% | Population Healthy Nuclei (%) [6]: 67% | Population Hoechst High Intensity Objects (%) [6]: 3% | Population Membrane Permeable-Phenotype (%) [6]: 4% | Population Mitochondria Different-Phenotype (%) [6]: 1% | Population Mitotic Cells (%) [6]: 94% | Population Normal (%) [6]: 96% | Population Pyknosed Nuclei (%) [6]: 1% | Total Cell Count [6]: 2957 | Population Apoptotic (%) [7]: 38% | Population Fragmented Nuclei (%) [7]: 14% | Population Healthy Nuclei (%) [7]: 60% | Population Hoechst High Intensity Objects (%) [7]: 20% | Population Membrane Permeable-Phenotype (%) [7]: 6% | Population Mitochondria Different-Phenotype (%) [7]: 18% | Population Mitotic Cells (%) [7]: 61% | Population Normal (%) [7]: 79% | Population Pyknosed Nuclei (%) [7]: 25% | Population Tubulin-Different-Phenotype (%) [7]: 12% | Total Cell Count [7]: 482 | Population Apoptotic (%) [8]: 44% | Population Fragmented Nuclei (%) [8]: 7% | Population Healthy Nuclei (%) [8]: 85% | Population Hoechst High Intensity Objects (%) [8]: 10% | Population Membrane Permeable-Phenotype (%) [8]: 1% | Population Mitochondria Different-Phenotype (%) [8]: 27% | Population Mitotic Cells (%) [8]: 55% | Population Normal (%) [8]: 89% | Population Pyknosed Nuclei (%) [8]: 6% | Population Tubulin-Different-Phenotype (%) [8]: 19% | Total Cell Count [8]: 858

CN[C@@H]1C[C@H]2O[C@@](C)([C@@H]1OC)n1c3ccccc3c3c4c(c5c6ccccc6n2c5c31)C(=O)NC4 [STAUROSPORINE]
Population Apoptotic (%) [1]: 27% | Population Fragmented Nuclei (%) [1]: 37% | Population Healthy Nuclei (%) [1]: 16% | Population Hoechst High Intensity Objects (%) [1]: 15% | Population Membrane Permeable-Phenotype (%) [1]: 16% | Population Mitochondria Different-Phenotype (%) [1]: 9% | Population Mitotic Cells (%) [1]: 72% | Population Normal (%) [1]: 84% | Population Pyknosed Nuclei (%) [1]: 46% | Population Tubulin-Different-Phenotype (%) [1]: 32% | Population Apoptotic (%) [2]: 9% | Population Fragmented Nuclei (%) [2]: 18% | Population Healthy Nuclei (%) [2]: 35% | Population Hoechst High Intensity Objects (%) [2]: 10% | Population Membrane Permeable-Phenotype (%) [2]: 12% | Population Mitochondria Different-Phenotype (%) [2]: 13% | Population Mitotic Cells (%) [2]: 90% | Population Normal (%) [2]: 89% | Population Tubulin-Different-Phenotype (%) [2]: 74% | Population Apoptotic (%) [3]: 31% and 93% and 82% | Population Fragmented Nuclei (%) [3]: 37% and 33% and 30% | Population Hoechst High Intensity Objects (%) [3]: 15% and 23% and 17% | Population Membrane Permeable-Phenotype (%) [3]: 20% and 15% | Population Normal (%) [3]: 84% and 76% and 82% | Population Pyknosed Nuclei (%) [3]: 48% and 65% and 66% | Population Tubulin-Different-Phenotype (%) [3]: 25% and 33% and 57% | Population Hoechst High Intensity Objects (%) [4]: 20% and 22% and 11% | Population Mitochondria Different-Phenotype (%) [4]: 23% and 35% and 18% | Population Normal (%) [4]: 79% and 77% and 88% | Population Pyknosed Nuclei (%) [4]: 52% and 55% and 35% | Population Apoptotic (%) [5]: 48% | Population Fragmented Nuclei (%) [5]: 35% | Population Healthy Nuclei (%) [5]: 17% | Population Hoechst High Intensity Objects (%) [5]: 15% | Population Membrane Permeable-Phenotype (%) [5]: 18% | Population Mitochondria Different-Phenotype (%) [5]: 16% | Population Mitotic Cells (%) [5]: 51% | Population Normal (%) [5]: 84% | Population Pyknosed Nuclei (%) [5]: 46% | Population Tubulin-Different-Phenotype (%) [5]: 29% | Population Apoptotic (%) [6]: 28% | Population Fragmented Nuclei (%) [6]: 16% | Population Healthy Nuclei (%) [6]: 30% | Population Hoechst High Intensity Objects (%) [6]: 14% | Population Membrane Permeable-Phenotype (%) [6]: 10% | Population Mitochondria Different-Phenotype (%) [6]: 25% | Population Mitotic Cells (%) [6]: 71% | Population Normal (%) [6]: 85% | Population Pyknosed Nuclei (%) [6]: 52% | Population Tubulin-Different-Phenotype (%) [6]: 73% | Population Apoptotic (%) [7]: 58% and 87% and 91% | Population Fragmented Nuclei (%) [7]: 37% and 33% and 27% | Population Hoechst High Intensity Objects (%) [7]: 19% and 21% and 24% | Population Normal (%) [7]: 80% and 75% | Population Pyknosed Nuclei (%) [7]: 46% and 65% and 70% | Population Fragmented Nuclei (%) [8]: 12% and 32% | Population Hoechst High Intensity Objects (%) [8]: 13% and 29% and 22% | Population Membrane Permeable-Phenotype (%) [8]: 12% and 14% | Population Mitochondria Different-Phenotype (%) [8]: 25% and 57% and 62% | Population Normal (%) [8]: 86% and 70% and 77% | Population Pyknosed Nuclei (%) [8]: 48% and 55% and 66% | Population Tubulin-Different-Phenotype (%) [8]: 86% and 61% and 87% | Population Apoptotic (%) [9]: 96% and 92% | Population Fragmented Nuclei (%) [9]: 36% and 37% | Population Healthy Nuclei (%) [9]: 0% and 1% | Population Hoechst High Intensity Objects (%) [9]: 22% and 19% | Population Membrane Permeable-Phenotype (%) [9]: 0% | Population Mitochondria Different-Phenotype (%) [9]: 100% and 80% | Population Mitotic Cells (%) [9]: 3% and 7% | Population Normal (%) [9]: 77% and 80% | Population Pyknosed Nuclei (%) [9]: 62% | Population Tubulin-Different-Phenotype (%) [9]: 100% and 60% | Population Apoptotic (%) [10]: 97% and 93% | Population Fragmented Nuclei (%) [10]: 23% and 21% | Population Healthy Nuclei (%) [10]: 19% and 17% | Population Hoechst High Intensity Objects (%) [10]: 21% and 26% | Population Membrane Permeable-Phenotype (%) [10]: 6% and 5% | Population Mitochondria Different-Phenotype (%) [10]: 66% and 73% | Population Mitotic Cells (%) [10]: 2% and 6% | Population Normal (%) [10]: 73% | Population Pyknosed Nuclei (%) [10]: 57% and 61% | Population Tubulin-Different-Phenotype (%) [10]: 72% and 84%
